# Data as given in publication PMC4203514 (Autophagy, 2014).
# Entries after “also recorded” stand apart in the source; their conditions may differ. Where two headings read alike, the source gives them in different places.
# What was measured:
# [1] = system: patients with advanced solid tumors; assay: Treatment-related adverse events by grade; type: in vivo, human
# How it was run: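 Patients who took at least one dose of the oral test compound, given with a dose-intense oral alkylating agent, were evaluable for toxicity. Adverse events were graded by NCI Common Toxicity Criteria v3.0, and haematological toxicities were attributed to the alkylating agent. Complete blood counts were done weekly for the first 6 wk and biweekly thereafter. Treatment ran in 28 d cycles.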
# [2] = system: patients with advanced solid tumors; type: in vivo, human
# How it was run: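 Open-label single-institution 3 + 3 escalation of the oral test compound only, starting at 200 mg daily, split twice daily about 12 h apart above 200 mg, up to 1200 mg. A 14 d monotherapy run-in preceded an oral alkylating agent at 150 mg/m2 daily for 7 of 14 d, in 28 d cycles. DLT was any at least possibly related grade ≥ 3 event in the first 6 wk. MTD was ≤ 1/6 patients with DLT.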
# [3] = system: patients with rheumatoid arthritis; details: 1200 mg/d HCQ (600 mg twice daily), after 6 wk; cited from earlier work
# [4] = system: peripheral blood mononuclear cells; assay: Autophagic vacuole; type: in vivo, human; details: after 2 wk run-in of HCQ; baseline 2.19
# [5] = system: glioma; details: cited from earlier work
# [6] = all patients (37 evaluable for toxicities)
compound,measurement,setting,value
"CCN(CCO)CCCC(C)Nc1ccnc2cc(Cl)ccc12 (stereo not drawn) [HCQ, hydroxychloroquine]",Diarrhea G1/G2,[1]; HCQ 800 mg (n = 15) with TMZ,2 (13) No. (%)
same,Dyspepsia G1/G2,[1]; HCQ 800 mg (n = 15) with TMZ,1 (7) No. (%)
same,Fatigue G1/G2,[1]; HCQ 800 mg (n = 15) with TMZ,7 (47) No. (%)
same,Headaches G1/G2,[1]; HCQ 800 mg (n = 15) with TMZ,2 (13) No. (%)
same,Leukopenia G3/G4,[1]; HCQ 800 mg (n = 15) with TMZ,1 (7) No. (%)
same,Lymphopenia G1/G2,[1]; HCQ 800 mg (n = 15) with TMZ,3 (20) No. (%)
same,Lymphopenia G3/G4,[1]; HCQ 800 mg (n = 15) with TMZ,1 (7) No. (%)
same,Myalgias G1/G2,[1]; HCQ 800 mg (n = 15) with TMZ,1 (7) No. (%)
same,Nausea G1/G2,[1]; HCQ 800 mg (n = 15) with TMZ,6 (40) No. (%)
same,Neutropenia G3/G4,[1]; HCQ 800 mg (n = 15) with TMZ,2 (13) No. (%)
same,Pruritus G1/G2,[1]; HCQ 800 mg (n = 15) with TMZ,1 (7) No. (%)
same,Rash G1/G2,[1]; HCQ 800 mg (n = 15) with TMZ,2 (13) No. (%)
same,Taste change G1/G2,[1]; HCQ 800 mg (n = 15) with TMZ,1 (7) No. (%)
same,Thrombocytopenia G3/G4,[1]; HCQ 800 mg (n = 15) with TMZ,2 (13) No. (%)
same,Vomiting G1/G2,[1]; HCQ 800 mg (n = 15) with TMZ,3 (20) No. (%)
same,Abdominal pain G1/G2,[1]; HCQ 1000 mg (n = 7) with TMZ,2 (29) No. (%)
same,Anemia G3/G4,[1]; HCQ 1000 mg (n = 7) with TMZ,1 (14) No. (%)
same,Anorexia G1/G2,[1]; HCQ 1000 mg (n = 7) with TMZ,1 (14) No. (%)
same,Constipation G1/G2,[1]; HCQ 1000 mg (n = 7) with TMZ,1 (14) No. (%)
same,Diarrhea G1/G2,[1]; HCQ 1000 mg (n = 7) with TMZ,3 (43) No. (%)
same,Dizziness G1/G2,[1]; HCQ 1000 mg (n = 7) with TMZ,1 (14) No. (%)
same,Fatigue G1/G2,[1]; HCQ 1000 mg (n = 7) with TMZ,5 (71) No. (%)
same,Headaches G1/G2,[1]; HCQ 1000 mg (n = 7) with TMZ,1 (14) No. (%)
same,Lymphopenia G1/G2,[1]; HCQ 1000 mg (n = 7) with TMZ,1 (14) No. (%)
same,Nausea G1/G2,[1]; HCQ 1000 mg (n = 7) with TMZ,5 (71) No. (%)
same,Pruritus G1/G2,[1]; HCQ 1000 mg (n = 7) with TMZ,1 (14) No. (%)
same,Rash G3/G4,[1]; HCQ 1000 mg (n = 7) with TMZ,1 (14) No. (%)
same,Taste change G1/G2,[1]; HCQ 1000 mg (n = 7) with TMZ,1 (14) No. (%)
same,Thrombocytopenia G1/G2,[1]; HCQ 1000 mg (n = 7) with TMZ,2 (29) No. (%)
same,Vomiting G1/G2,[1]; HCQ 1000 mg (n = 7) with TMZ,2 (29) No. (%)
same,Anemia G1/G2,[1]; HCQ 1200 mg (n = 8) with TMZ,1 (13) No. (%)
same,Anorexia G1/G2,[1]; HCQ 1200 mg (n = 8) with TMZ,3 (38) No. (%)
same,Bradycardia G1/G2,[1]; HCQ 1200 mg (n = 8) with TMZ,1 (13) No. (%)
same,Constipation G1/G2,[1]; HCQ 1200 mg (n = 8) with TMZ,2 (25) No. (%)
same,Diarrhea G1/G2,[1]; HCQ 1200 mg (n = 8) with TMZ,2 (25) No. (%)
same,Fatigue G1/G2,[1]; HCQ 1200 mg (n = 8) with TMZ,7 (88) No. (%)
same,Hypotension G1/G2,[1]; HCQ 1200 mg (n = 8) with TMZ,1 (13) No. (%)
same,Lymphopenia G3/G4,[1]; HCQ 1200 mg (n = 8) with TMZ,1 (13) No. (%)
same,Nausea G1/G2,[1]; HCQ 1200 mg (n = 8) with TMZ,4 (50) No. (%)
same,Nausea G3/G4,[1]; HCQ 1200 mg (n = 8) with TMZ,1 (13) No. (%)
same,Rash G1/G2,[1]; HCQ 1200 mg (n = 8) with TMZ,1 (13) No. (%)
same,Thrombocytopenia G1/G2,[1]; HCQ 1200 mg (n = 8) with TMZ,1 (13) No. (%)
same,Vomiting G1/G2,[1]; HCQ 1200 mg (n = 8) with TMZ,2 (25) No. (%)
same,Vomiting G3/G4,[1]; HCQ 1200 mg (n = 8) with TMZ,1 (13) No. (%)
same,≥ grade 1 treatment-related anorexia,[1]; [6],35%
same,≥ grade 1 treatment-related constipation,[1]; [6],22%
same,≥ grade 1 treatment-related diarrhea,[1]; [6],24%
same,≥ grade 1 treatment-related fatigue,[1]; [6],97%
same,≥ grade 1 treatment-related nausea,[1]; [6],65%
same,Maximum tolerated dose (MTD),[2]; HCQ up to 1200 mg/d combined with dose-intense TMZ 150 mg/m^2 daily for 7/14 d,No maximal tolerated dose; also recorded: not reached
same,Recommended phase II dose (RPTD),"[2]; combined with dose-intense TMZ, dose level 5",600 mg twice daily
same,Dose-limiting toxicity,"[2]; dose level 1 (HCQ 200 mg/day), three patients",no dose-limiting toxicity (DLT) was observed
same,Dose-limiting toxicity,[2]; dose level 2 (HCQ 400 mg/day),no DLT observed
same,Serious adverse event,"[2]; dose level 3 (HCQ 400 mg twice daily), patient on sotalol, within 8 d, attributed to dehydration and not to the study drug",third-degree heart block
same,Dose-limiting toxicity,"[2]; dose level 4 (HCQ 1000 mg/day), none in 3 additional patients",one grade 3 rash
same,Dose-limiting toxicity,"[2]; dose level 5 (HCQ 1200 mg/d), first cycle, none in expanded cohort",one patient experienced grade 3 nausea and vomiting
same,Dose-limiting toxicity as a single agent,[3],dose-limiting nausea
same,Mean AV count per cell in PBMC,[4],2.45
same,Myelosuppression,[5]; HCQ 800 mg with TMZ 75 mg/m^2 daily and brain radiation,all experienced grade 4 myelosuppression
same,Maximal tolerated dose of HCQ,[5]; combined with TMZ 75 mg/m^2 daily for 6 wk with concomitant brain radiation,600 mg daily
